Reference: ChEMBL document CHEMBL3044834, “Novel protoporphyrinogen oxidase inhibitors: 3H-pyrazolo[3,4-d][1,2,3]triazin-4-one derivatives” (J Agric Food Chem, 2008)

Assays:
Format in all cases: functional
[1] = system: Brassica rapa subsp. oleifera; assay: Herbicidal activity against Brassica rapa subsp. oleifera assessed as inhibition of fresh weed plant weight at 1500 g/ha using post-emergence treatment protocol
How it was run: (§1)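 Test compounds made up as emulsions by dissolving in 100 µL N,N-dimethylformamide, then adding a little Tween 20 and water. For post-emergence, weed seedlings at one leaf and one stem were sprayed at the same rates as the pre-emergence test. Fresh weight was recorded 15 days after treatment and expressed as percent inhibition versus controls. All treatments were run in triplicate.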

[2] = system: Brassica rapa subsp. oleifera; assay: Herbicidal activity against Brassica rapa subsp. oleifera assessed as inhibition of fresh weed plant weight at 375 g/ha using post-emergence treatment protocol; how it was run: as §1
Digitaria sanguinalis [3] = assay: Herbicidal activity against Digitaria sanguinalis (hairy crabgrass) assessed as inhibition of fresh weed plant weight at 375 g/ha using post-emergence treatment protocol; how it was run: as §1
Echinochloa crus-galli [4] = assay: Herbicidal activity against Echinochloa crus-galli (barnyard grass) assessed as inhibition of fresh weed plant weight at 45 g/ha using pre-emergence treatment protocol
Digitaria sanguinalis [5] = assay: Herbicidal activity against Digitaria sanguinalis (hairy crabgrass) assessed as inhibition of fresh weed plant weight at 187.5 g/ha using pre-emergence treatment protocol
Amaranthus retroflexus [6] = assay: Herbicidal activity against Amaranthus retroflexus assessed as inhibition of fresh weed plant weight at 187.5 g/ha using post-emergence treatment protocol; how it was run: as §1
Digitaria sanguinalis [7] = assay: Herbicidal activity against Digitaria sanguinalis (hairy crabgrass) assessed as inhibition of fresh weed plant weight at 45 g/ha using pre-emergence treatment protocol
Amaranthus retroflexus [8] = assay: Herbicidal activity against Amaranthus retroflexus assessed as inhibition of fresh weed plant weight at 22.5 g/ha using pre-emergence treatment protocol
Amaranthus retroflexus [9] = assay: Herbicidal activity against Amaranthus retroflexus assessed as inhibition of fresh weed plant weight at 750 g/ha using post-emergence treatment protocol; how it was run: as §1
[10] = system: Brassica rapa subsp. oleifera; assay: Herbicidal activity against Brassica rapa subsp. oleifera assessed as inhibition of fresh weed plant weight at 22.5 g/ha using pre-emergence treatment protocol
[11] = system: Brassica rapa subsp. oleifera; assay: Herbicidal activity against Brassica rapa subsp. oleifera assessed as inhibition of fresh weed plant weight at 750 g/ha using pre-emergence treatment protocol
Echinochloa crus-galli [12] = assay: Herbicidal activity against Echinochloa crus-galli (barnyard grass) assessed as inhibition of fresh weed plant weight at 22.5 g/ha using pre-emergence treatment protocol; how it was run: as §1
Echinochloa crus-galli [13] = assay: Herbicidal activity against Echinochloa crus-galli (barnyard grass) assessed as inhibition of fresh weed plant weight at 187.5 g/ha using pre-emergence treatment protocol; how it was run: as §1
Amaranthus retroflexus [14] = assay: Herbicidal activity against Amaranthus retroflexus assessed as inhibition of fresh weed plant weight at 375 g/ha using post-emergence treatment protocol; how it was run: as §1
Digitaria sanguinalis [15] = assay: Herbicidal activity against Digitaria sanguinalis (hairy crabgrass) assessed as inhibition of fresh weed plant weight at 187.5 g/ha using post-emergence treatment protocol; how it was run: as §1
Amaranthus retroflexus [16] = assay: Herbicidal activity against Amaranthus retroflexus assessed as inhibition of fresh weed plant weight at 1500 g/ha using post-emergence treatment protocol; how it was run: as §1
Digitaria sanguinalis [17] = assay: Herbicidal activity against Digitaria sanguinalis (hairy crabgrass) assessed as inhibition of fresh weed plant weight at 93.75 g/ha using post-emergence treatment protocol; how it was run: as §1
Digitaria sanguinalis [18] = assay: Herbicidal activity against Digitaria sanguinalis (hairy crabgrass) assessed as inhibition of fresh weed plant weight at 1500 g/ha using post-emergence treatment protocol; how it was run: as §1
Amaranthus retroflexus [19] = assay: Herbicidal activity against Amaranthus retroflexus assessed as inhibition of fresh weed plant weight at 750 g/ha using pre-emergence treatment protocol; how it was run: as §1
Echinochloa crus-galli [20] = assay: Herbicidal activity against Echinochloa crus-galli (barnyard grass) assessed as inhibition of fresh weed plant weight at 750 g/ha using pre-emergence treatment protocol
Echinochloa crus-galli [21] = assay: Herbicidal activity against Echinochloa crus-galli (barnyard grass) assessed as inhibition of fresh weed plant weight at 375 g/ha using pre-emergence treatment protocol; how it was run: as §1
Digitaria sanguinalis [22] = assay: Herbicidal activity against Digitaria sanguinalis (hairy crabgrass) assessed as inhibition of fresh weed plant weight at 375 g/ha using pre-emergence treatment protocol
Amaranthus retroflexus [23] = assay: Herbicidal activity against Amaranthus retroflexus assessed as inhibition of fresh weed plant weight at 375 g/ha using pre-emergence treatment protocol
[24] = system: Brassica rapa subsp. oleifera; assay: Herbicidal activity against Brassica rapa subsp. oleifera assessed as inhibition of fresh weed plant weight at 45 g/ha using pre-emergence treatment protocol
[25] = system: Brassica rapa subsp. oleifera; assay: Herbicidal activity against Brassica rapa subsp. oleifera assessed as inhibition of fresh weed plant weight at 750 g/ha using post-emergence treatment protocol; how it was run: as §1
[26] = system: Brassica rapa subsp. oleifera; assay: Herbicidal activity against Brassica rapa subsp. oleifera assessed as inhibition of fresh weed plant weight at 93.75 g/ha using post-emergence treatment protocol; how it was run: as §1
[27] = system: Brassica rapa subsp. oleifera; assay: Herbicidal activity against Brassica rapa subsp. oleifera assessed as inhibition of fresh weed plant weight at 1500 g/ha using pre-emergence treatment protocol
Amaranthus retroflexus [28] = assay: Herbicidal activity against Amaranthus retroflexus assessed as inhibition of fresh weed plant weight at 1500 g/ha using pre-emergence treatment protocol
Digitaria sanguinalis [29] = assay: Herbicidal activity against Digitaria sanguinalis (hairy crabgrass) assessed as inhibition of fresh weed plant weight at 750 g/ha using post-emergence treatment protocol; how it was run: as §1
[30] = system: Brassica rapa subsp. oleifera; assay: Herbicidal activity against Brassica rapa subsp. oleifera assessed as inhibition of fresh weed plant weight at 187.5 g/ha using pre-emergence treatment protocol
Amaranthus retroflexus [31] = assay: Herbicidal activity against Amaranthus retroflexus assessed as inhibition of fresh weed plant weight at 187.5 g/ha using pre-emergence treatment protocol
Echinochloa crus-galli [32] = assay: Herbicidal activity against Echinochloa crus-galli (barnyard grass) assessed as inhibition of fresh weed plant weight at 93.75 g/ha using pre-emergence treatment protocol
Digitaria sanguinalis [33] = assay: Herbicidal activity against Digitaria sanguinalis (hairy crabgrass) assessed as inhibition of fresh weed plant weight at 93.75 g/ha using pre-emergence treatment protocol
Echinochloa crus-galli [34] = assay: Herbicidal activity against Echinochloa crus-galli (barnyard grass) assessed as inhibition of fresh weed plant weight at 1500 g/ha using pre-emergence treatment protocol
Digitaria sanguinalis [35] = assay: Herbicidal activity against Digitaria sanguinalis (hairy crabgrass) assessed as inhibition of fresh weed plant weight at 22.5 g/ha using pre-emergence treatment protocol
Echinochloa crus-galli [36] = assay: Herbicidal activity against Echinochloa crus-galli (barnyard grass) assessed as inhibition of fresh weed plant weight at 93.75 g/ha using post-emergence treatment protocol; how it was run: as §1
[37] = system: Brassica rapa subsp. oleifera; assay: Herbicidal activity against Brassica rapa subsp. oleifera assessed as inhibition of fresh weed plant weight at 93.75 g/ha using pre-emergence treatment protocol
Echinochloa crus-galli [38] = assay: Herbicidal activity against Echinochloa crus-galli (barnyard grass) assessed as inhibition of fresh weed plant weight at 375 g/ha using post-emergence treatment protocol; how it was run: as §1
Digitaria sanguinalis [39] = assay: Herbicidal activity against Digitaria sanguinalis (hairy crabgrass) assessed as inhibition of fresh weed plant weight at 1500 g/ha using pre-emergence treatment protocol
Amaranthus retroflexus [40] = assay: Herbicidal activity against Amaranthus retroflexus assessed as inhibition of fresh weed plant weight at 45 g/ha using pre-emergence treatment protocol
[41] = system: Brassica rapa subsp. oleifera; assay: Herbicidal activity against Brassica rapa subsp. oleifera assessed as inhibition of fresh weed plant weight at 187.5 g/ha using post-emergence treatment protocol; how it was run: as §1
Echinochloa crus-galli [42] = assay: Herbicidal activity against Echinochloa crus-galli (barnyard grass) assessed as inhibition of fresh weed plant weight at 750 g/ha using post-emergence treatment protocol; how it was run: as §1
Echinochloa crus-galli [43] = assay: Herbicidal activity against Echinochloa crus-galli (barnyard grass) assessed as inhibition of fresh weed plant weight at 1500 g/ha using post-emergence treatment protocol; how it was run: as §1
Echinochloa crus-galli [44] = assay: Herbicidal activity against Echinochloa crus-galli (barnyard grass) assessed as inhibition of fresh weed plant weight at 187.5 g/ha using post-emergence treatment protocol; how it was run: as §1
Amaranthus retroflexus [45] = assay: Herbicidal activity against Amaranthus retroflexus assessed as inhibition of fresh weed plant weight at 93.75 g/ha using post-emergence treatment protocol; how it was run: as §1
Digitaria sanguinalis [46] = assay: Herbicidal activity against Digitaria sanguinalis (hairy crabgrass) assessed as inhibition of fresh weed plant weight at 750 g/ha using pre-emergence treatment protocol
Amaranthus retroflexus [47] = assay: Herbicidal activity against Amaranthus retroflexus assessed as inhibition of fresh weed plant weight at 93.75 g/ha using pre-emergence treatment protocol
[48] = system: Brassica rapa subsp. oleifera; assay: Herbicidal activity against Brassica rapa subsp. oleifera assessed as inhibition of fresh weed plant weight at 375 g/ha using pre-emergence treatment protocol

SMILES: C#CCN1C(=O)COc2cc(F)c(-n3nnc4c(cnn4CC=C)c3=O)cc21
- inhibition at 1500 g/ha [1]: 100%
- inhibition at 375 g/ha [2]: 100%
- inhibition at 375 g/ha (Digitaria sanguinalis [3]): 4.2%
- inhibition at 45 g/ha (Echinochloa crus-galli [4]): 34%
- inhibition at 187.5 g/ha (Digitaria sanguinalis [5]): 77.6%
- inhibition at 187.5 g/ha (Amaranthus retroflexus [6]): 5.8%
- inhibition at 45 g/ha (Digitaria sanguinalis [7]): 2.4%
- inhibition at 22.5 g/ha (Amaranthus retroflexus [8]): 76.6%
- inhibition at 750 g/ha (Amaranthus retroflexus [9]): 100%
- inhibition at 22.5 g/ha [10]: 22.3%
- inhibition at 750 g/ha [11]: 100%
- inhibition at 22.5 g/ha (Echinochloa crus-galli [12]): 25.1%
- inhibition at 187.5 g/ha (Echinochloa crus-galli [13]): 63.7%
- inhibition at 375 g/ha (Amaranthus retroflexus [14]): 83.5%
- inhibition at 187.5 g/ha (Digitaria sanguinalis [15]): 0%
- inhibition at 1500 g/ha (Amaranthus retroflexus [16]): 100%
- inhibition at 93.75 g/ha (Digitaria sanguinalis [17]): 0%
- inhibition at 1500 g/ha (Digitaria sanguinalis [18]): 32.1%
- inhibition at 750 g/ha (Amaranthus retroflexus [19]): 100%
- inhibition at 750 g/ha (Echinochloa crus-galli [20]): 98.9%
- inhibition at 375 g/ha (Echinochloa crus-galli [21]): 97.3%
- inhibition at 375 g/ha (Digitaria sanguinalis [22]): 100%
- inhibition at 375 g/ha (Amaranthus retroflexus [23]): 100%
- inhibition at 45 g/ha [24]: 66.7%
- inhibition at 750 g/ha [25]: 100%
- inhibition at 93.75 g/ha [26]: 18.5%
- inhibition at 1500 g/ha [27]: 100%
- inhibition at 1500 g/ha (Amaranthus retroflexus [28]): 100%
- inhibition at 750 g/ha (Digitaria sanguinalis [29]): 16.7%
- inhibition at 187.5 g/ha [30]: 100%
- inhibition at 187.5 g/ha (Amaranthus retroflexus [31]): 100%
- inhibition at 93.75 g/ha (Echinochloa crus-galli [32]): 53.4%
- inhibition at 93.75 g/ha (Digitaria sanguinalis [33]): 44.9%
- inhibition at 1500 g/ha (Echinochloa crus-galli [34]): 100%
- inhibition at 22.5 g/ha (Digitaria sanguinalis [35]): 0%
- inhibition at 93.75 g/ha (Echinochloa crus-galli [36]): 7%
- inhibition at 93.75 g/ha [37]: 100%
- inhibition at 375 g/ha (Echinochloa crus-galli [38]): 43.5%
- inhibition at 1500 g/ha (Digitaria sanguinalis [39]): 100%
- inhibition at 45 g/ha (Amaranthus retroflexus [40]): 86.2%
- inhibition at 187.5 g/ha [41]: 72.9%
- inhibition at 750 g/ha (Echinochloa crus-galli [42]): 51.6%
- inhibition at 1500 g/ha (Echinochloa crus-galli [43]): 85.2%
- inhibition at 187.5 g/ha (Echinochloa crus-galli [44]): 27.8%
- inhibition at 93.75 g/ha (Amaranthus retroflexus [45]): 0%
- inhibition at 750 g/ha (Digitaria sanguinalis [46]): 100%
- inhibition at 93.75 g/ha (Amaranthus retroflexus [47]): 100%
- inhibition at 375 g/ha [48]: 100%
